Experiments:
[1] = system: Rattus norvegicus; experiment: Biodistribution of [125I]-IBF in skin was determined in rats 60 minutes after intraveneous injection; type: ADME, organism-based, Zone of skin; details: in vivo, iv, 1 h
Procedure, shortened: (§1)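 Male Sprague–Dawley rats (225–300 g) with free access to food and water. Under halothane anesthesia they received [125I]IBF (8–10 μCi in 0.2 mL saline) into the femoral vein. Rats were killed by cardiac excision under halothane at the stated time. Organs were weighed and gamma-counted, and % dose/organ was taken against diluted aliquots of the injectate. Blood was assumed to be 7% of body weight and muscle 40%.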

[2] = system: Rattus norvegicus; experiment: Biodistribution of [125I]IBF in thyroid was determined in rats 30 minutes after intraveneous injection; type: ADME, organism-based, Thyroid gland; details: in vivo, iv, 0.5 h
Procedure, shortened: (§2)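 Male Sprague–Dawley rats (225–300 g) with free access to food and water were anesthetized with halothane. Each received 0.2 mL saline containing 8–10 μCi [125I]IBF into the femoral vein and was killed by cardiac excision under halothane at set times. Organs were weighed and gamma-counted, and uptake was calculated against diluted aliquots of the injected dose.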

[3] = system: Rattus norvegicus; experiment: Biodistribution of [125I]IBF in liver was determined in rats 15 minutes after intraveneous injection; type: ADME, organism-based; details: in vivo, iv, 0.25 h; procedure, shortened: as §1
[4] = system: Rattus norvegicus; experiment: Biodistribution of [125I]IBF in kidney was determined in rats 15 minutes after intraveneous injection; type: ADME, organism-based; details: in vivo, iv, 0.25 h; procedure, shortened: as §1
[5] = system: Rattus norvegicus; experiment: Biodistribution of [125I]IBF in lung was determined in rats 60 minutes after intraveneous injection; type: ADME, organism-based; details: in vivo, iv, 1 h; procedure, shortened: as §1
[6] = system: Rattus norvegicus; experiment: Biodistribution of [125I]IBF in thyroid was determined in rats 15 minutes after intraveneous injection; type: ADME, organism-based, Thyroid gland; details: in vivo, iv, 0.25 h; procedure, shortened: as §2
[7] = system: Rattus norvegicus; experiment: Biodistribution of [125I]-IBF in blood was determined in rats 2 minutes after intraveneous injection; type: ADME, organism-based; details: in vivo, iv; procedure, shortened: as §1
[8] = system: Rattus norvegicus; experiment: Biodistribution of [125I]IBF in heart was determined in rats 2 minutes after intraveneous injection; type: ADME, organism-based; details: in vivo, iv; procedure, shortened: as §1
[9] = system: Rattus norvegicus; experiment: Biodistribution of [125I]IBF in kidney was determined in rats 120 minutes after intraveneous injection; type: ADME, organism-based; details: in vivo, iv, 2 h; procedure, shortened: as §1
[10] = system: Rattus norvegicus; experiment: Biodistribution of [125I]IBF in blood was determined in rats 120 minutes after intraveneous injection; type: ADME, organism-based; details: in vivo, iv, 2 h; procedure, shortened: as §1
[11] = system: Rattus norvegicus; experiment: Biodistribution of [125I]IBF in spleen was determined in rats 2 minutes after intraveneous injection; type: ADME, organism-based; details: in vivo, iv; procedure, shortened: as §1
[12] = system: Rattus norvegicus; experiment: Biodistribution of [125I]IBF in brain/blood was determined in rats 120 minutes after intraveneous injection; type: ADME, organism-based; details: in vivo, iv, 2 h
[13] = system: Rattus norvegicus; experiment: Biodistribution of [125I]IBF in muscle was determined in rats 2 minutes after intraveneous injection; type: ADME, organism-based, Muscle tissue; details: in vivo, iv; procedure, shortened: as §1
[14] = system: Rattus norvegicus; experiment: Biodistribution of [125I]-IBF in heart was determined in rats 120 minutes after intraveneous injection; type: ADME, organism-based; details: in vivo, iv, 2 h; procedure, shortened: as §1
[15] = Biodistribution of [125I]IBF in blood was determined in rats 30 minutes after intraveneous injection; details: rat, in vivo, iv, 0.5 h
[16] = system: Rattus norvegicus; experiment: Biodistribution of [125I]IBF in liver was determined in rats 30 minutes after intraveneous injection; type: ADME, organism-based; details: in vivo, iv, 0.5 h; procedure, shortened: as §1
[17] = system: Rattus norvegicus; experiment: Biodistribution of [125I]IBF in blood was determined in rats 15 minutes after intraveneous injection; type: ADME, organism-based; details: in vivo, iv, 0.25 h; procedure, shortened: as §1
[18] = system: Rattus norvegicus; experiment: Biodistribution of [125I]IBF in striatum was determined in rats 120 minutes after intraveneous injection; type: ADME, organism-based; details: in vivo, iv, 2 h
[19] = system: Rattus norvegicus; experiment: Biodistribution of [125I]IBF in muscle was determined in rats 60 minutes after intraveneous injection; type: ADME, organism-based, Muscle tissue; details: in vivo, iv, 1 h; procedure, shortened: as §1
[20] = system: Rattus norvegicus; experiment: Biodistribution of [125I]IBF in skin was determined in rats 15 minutes after intraveneous injection; type: ADME, organism-based, Zone of skin; details: in vivo, iv, 0.25 h; procedure, shortened: as §1
[21] = system: Rattus norvegicus; experiment: Biodistribution of [125I]IBF in spleen was determined in rats 120 minutes after intraveneous injection; type: ADME, organism-based; details: in vivo, iv, 2 h; procedure, shortened: as §1
[22] = system: Rattus norvegicus; experiment: Biodistribution of [125I]IBF in brain was determined in rats 2 minutes after intraveneous injection; type: ADME, organism-based; details: in vivo, iv; procedure, shortened: as §1
[23] = system: Rattus norvegicus; experiment: Biodistribution of [125I]IBF in kidney was determined in rats 60 minutes after intraveneous injection; type: ADME, organism-based; details: in vivo, iv, 1 h; procedure, shortened: as §1
[24] = system: Rattus norvegicus; experiment: Biodistribution of [125I]-IBF in skin was determined in rats 120 minutes after intraveneous injection; type: ADME, organism-based, Zone of skin; details: in vivo, iv, 2 h; procedure, shortened: as §1
[25] = system: Rattus norvegicus; experiment: Biodistribution of [125I]IBF in liver was determined in rats 2 minutes after intraveneous injection; type: ADME, organism-based; details: in vivo, iv; procedure, shortened: as §1
[26] = system: Rattus norvegicus; experiment: Biodistribution of [125I]-IBF in blood was determined in rats 60 minutes after intraveneous injection; type: ADME, organism-based; details: in vivo, iv, 1 h; procedure, shortened: as §1
[27] = system: Rattus norvegicus; experiment: Biodistribution of [125I]-IBF in heart was determined in rats 60 minutes after intraveneous injection; type: ADME, organism-based; details: in vivo, iv, 1 h; procedure, shortened: as §1
[28] = system: Rattus norvegicus; experiment: Biodistribution of [125I]IBF in thyroid was determined in rats 60 minutes after intraveneous injection; type: ADME, organism-based, Thyroid gland; details: in vivo, iv, 1 h; procedure, shortened: as §2
[29] = system: Rattus norvegicus; experiment: Biodistribution of [125I]IBF in lung was determined in rats 30 minutes after intraveneous injection; type: ADME, organism-based; details: in vivo, iv, 0.5 h; procedure, shortened: as §1
[30] = system: Rattus norvegicus; experiment: Biodistribution of [125I]IBF in liver was determined in rats 120 minutes after intraveneous injection; type: ADME, organism-based; details: in vivo, iv, 2 h; procedure, shortened: as §1

Dose/organ [1]: 2.38%
Dose/organ [2]: 0.02%
Dose/organ [3]: 16.16%
Dose/organ [4]: 2.92%
Dose/organ [5]: 0.37%
Dose/organ [6]: 0.03%
Dose/organ [7]: 3.5%
Dose/organ [8]: 0.81%
Dose/organ [9]: 0.68%
Dose/organ [10]: 0.23%
Dose/organ [11]: 0.96%
Dose/organ [12]: 1.53
Dose/organ [13]: 11.25%
Dose/organ [14]: 0.02%
Dose/organ [15]: 1.26%
Dose/organ [16]: 11.59%
Dose/organ [17]: 1.8%
Dose/gram [18]: 0.444 % dose/g
Dose/organ [19]: 4.97%
Dose/organ [20]: 8.46%
Dose/organ [21]: 0.03%
Dose/organ [22]: 0.98%
Dose/organ [23]: 1.01%
Dose/organ [24]: 1.18%
Dose/organ [25]: 16.32%
Dose/organ [26]: 0.98%
Dose/organ [27]: 0.05%
Dose/organ [28]: 0.02%
Dose/organ [29]: 0.82%
Dose/organ [30]: 3.95%
Compound: CCN1CCC[C@H]1CNC(=O)c1cc(I)cc2c1OCC2
